Series [1] has as its target T1, Arachidonate 5-lipoxygenase-activating protein (Homo sapiens) (UniProt P20292).
T1 sequence (whole entry): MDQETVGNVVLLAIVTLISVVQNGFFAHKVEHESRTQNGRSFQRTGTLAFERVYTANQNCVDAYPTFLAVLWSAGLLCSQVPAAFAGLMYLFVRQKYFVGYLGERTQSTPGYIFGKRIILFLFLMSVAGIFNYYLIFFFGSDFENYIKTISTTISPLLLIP
Description: Inhibition of FLAP in Ca+2 ionophore A23187 stimulated human neutrophils assessed as remaining 5-LO activity preincubated for 15 mins at 10 uM measured after 10 mins by RP-HPLC analysis.

In series [2] the target is T2, Arachidonate 5-lipoxygenase-activating protein (Homo sapiens, UniProt P20292).
T2 sequence (P20292 whole entry): T1 sequence (whole entry)
The experiment in a line: Inhibition of FLAP in Ca+2 ionophore A23187 stimulated human neutrophils assessed as 5-LO product formation preincubated for 15 mins measured after 10 mins by RP-HPLC analysis.

A short description of series [3]: Acute cytotoxicity against human neutrophils assessed as cell viability measured for 30 mins by trypan blue exclusion method. Conditions: neutrophil, 0.5 h. It counts as cell-based. The gist of the method:
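Neutrophils isolated from healthy donor blood by dextran sedimentation and Nycoprep centrifugation, then resuspended in PBS pH 7.4 with 1 mg/ml glucose and 1 mM CaCl₂. Cells were kept 30 min at 37 °C with compound, and cell integrity was read by trypan blue exclusion on an automated counter.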

Series [4] has as its target T3, Polyunsaturated fatty acid 5-lipoxygenase (Homo sapiens, UniProt P09917).
T3 sequence (P09917 whole entry): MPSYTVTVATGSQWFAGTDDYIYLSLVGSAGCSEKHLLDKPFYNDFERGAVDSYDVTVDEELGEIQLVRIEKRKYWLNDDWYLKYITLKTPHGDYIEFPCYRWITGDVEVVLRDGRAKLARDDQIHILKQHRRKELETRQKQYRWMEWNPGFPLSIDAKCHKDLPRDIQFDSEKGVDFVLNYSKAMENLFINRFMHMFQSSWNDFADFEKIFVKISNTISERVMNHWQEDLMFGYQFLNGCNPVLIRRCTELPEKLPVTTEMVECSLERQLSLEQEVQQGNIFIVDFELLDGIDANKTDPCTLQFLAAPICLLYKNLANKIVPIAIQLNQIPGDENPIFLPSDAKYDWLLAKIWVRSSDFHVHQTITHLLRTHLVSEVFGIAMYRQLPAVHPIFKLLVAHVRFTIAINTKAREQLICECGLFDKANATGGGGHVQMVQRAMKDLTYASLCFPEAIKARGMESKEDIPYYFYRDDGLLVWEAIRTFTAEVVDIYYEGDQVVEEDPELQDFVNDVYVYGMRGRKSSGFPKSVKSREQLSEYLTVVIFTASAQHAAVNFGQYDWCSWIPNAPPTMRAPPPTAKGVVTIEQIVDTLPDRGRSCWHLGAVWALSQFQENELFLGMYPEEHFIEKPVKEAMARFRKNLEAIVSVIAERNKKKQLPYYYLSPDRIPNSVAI
Description: Inhibition of recombinant human 5-LO expressed in Escherichia coli BL21 assessed as 5-LO product formation preincubated for 15 mins followed by addition of arachidonic acid as substrate measured after 10 mins by RP-HPLC analysis. The gist of the method: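 Semi-purified 5-LO was diluted in ice-cold PBS with 1 mM EDTA and 1 mM ATP, then held 15 min at 4 °C with compound or 0.1% DMSO. After a 30 s prewarm at 37 °C, 2 mM CaCl₂ plus 20 arachidonic acid were added for 10 min at 37 °C. The reaction was stopped with methanol, and LTB₄ all-trans isomers plus 5-H(P)ETE were read by RP-HPLC. IC₅₀ is n = 3–4 in duplicates.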

Experimental findings from ChEMBL document CHEMBL3779871, “4,5-Diarylisoxazol-3-carboxylic acids: A new class of leukotriene biosynthesis inhibitors potentially targeting 5-lipoxygenase-activating protein (FLAP)” (Eur J Med Chem, 2016) are described below.

One may read the IC50 as the concentration needed to halve the response being measured.

With `O=C(O)c1noc(-c2ccc(OCc3ccccc3C(F)(F)F)cc2)c1-c1ccc(Cl)cc1`, the results for the Activity in series [1] and in series [3] were 5.5% and “Non-toxic”, respectively. For the same molecule, the IC50 in series [2] was 770 nM.

For `O=C(O)c1noc(-c2ccc(OCc3ccccc3Cl)cc2)c1-c1ccc(Cl)cc1`, the values for the Activity in series [1] and in series [3] were 5.1% and “Non-toxic”, respectively. For the same molecule, in series [2], the IC50 was 1200 nM.

Regarding `O=C(O)c1noc(-c2ccc(OCc3ccc4ccccc4n3)cc2)c1-c1ccc(Cl)cc1`, the values for the Activity in series [1] and in series [3] were 2.7% and “Non-toxic”, respectively. Moreover, in series [2], the half-maximal inhibitory concentration (IC50) is 240 nM.

With `N#Cc1cccc(COc2ccc(-c3onc(C(=O)O)c3-c3ccc(Cl)cc3)cc2)c1`, the Activity in series [1] is 6.9%; in series [3], “Non-toxic”. Also, in series [2], the concentration for half-maximal inhibition (IC50) turned out to be 4100 nM.

`CCOC(=O)c1noc(-c2ccc(OCc3ccc(C)cc3)cc2)c1-c1ccc(Cl)cc1`: the Activity in series [1] is 61.4%; in series [3], “Non-toxic”.

With `O=C(O)c1noc(-c2ccc(OCc3nc4ccccc4s3)cc2)c1-c1ccc(Cl)cc1`, the Activity is 2% in series [1] and “Non-toxic” in series [3]. The half-inhibitory concentration (IC50) in series [2] was 240 nM; in series [4] it was over 10000 nM.

With `COc1cc(OCc2ccccc2C)ccc1-c1onc(C)c1-c1ccc(Cl)cc1`, the Activity in series [1] was 81.3%; in series [3], “Non-toxic”.

In the case of `Cc1ccc(COc2ccc(-c3onc(C(=O)O)c3-c3ccc(Cl)cc3)cc2)cc1`, the Activity in series [1] was 15.7%; in series [3], “Non-toxic”. The concentration for half-maximal inhibition (IC50) in series [2] worked out at 1400 nM.

With `Cc1ccccc1COc1ccc(-c2onc(C)c2-c2ccc(Cl)cc2)c(O)c1`, the Activity was 3% in series [1] and “Non-toxic” in series [3].

As for `O=C(O)c1noc(-c2ccc(OCc3ccccn3)cc2)c1-c1ccc(Cl)cc1`, the results for the Activity in series [1] and in series [3] were 8.4% and “Non-toxic”, respectively. The IC50 in series [2] was found to be 4100 nM.

On to `Cc1ccccc1COc1ccc(-c2onc(C(=O)O)c2-c2ccc(Cl)cc2)cc1`, for which the Activity in series [1] is 13.1%; in series [3], “Non-toxic”. In series [2], the IC50 was determined as 1700 nM.

As for `CC(c1cc2ccccc2s1)N(O)C(N)=O` (stereo not drawn) [ZILEUTON], the Activity is 6.7% in series [1] and “Non-toxic” in series [3].

As to `O=C(O)c1noc(-c2ccc(OCc3cccc(F)c3)cc2)c1-c1ccc(Cl)cc1`, the Activity in series [1] is 19.6%; in series [3], “Non-toxic”. In series [2], the IC50 worked out at 1300 nM.

`Cc1ccccc1COc1ccc(-c2onc(C)c2-c2ccc(Cl)cc2)cc1`: the Activity in series [1] is 102%; in series [3], “Non-toxic”.

With `CCOC(=O)c1noc(-c2ccc(OCc3cccc(F)c3)cc2)c1-c1ccc(Cl)cc1`, the Activity was 55.3% in series [1] and “Non-toxic” in series [3].

Regarding `CCOC(=O)c1noc(-c2ccc(OCc3ccccc3C)cc2)c1-c1ccc(Cl)cc1`, the Activity in series [1] was 71.9%; in series [3], “Non-toxic”. Moreover, the IC50 in series [2] was over 10000 nM.
